DDE Tn6 FP inh: disrupts Tn6 cyclic peptide binding to fibrin D-Dimer-E complex; P02675; Fibrin DD(E) TRITC-Tn6 fluorescence polarization displacement; inhibition, % at 8.3 µM; actives 0.21% (n = 370,000); AID 720509;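 active = inhibition above a per-campaign cutoff: mean of compounds within control limits plus 3 SD, cut at about 15% in these data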
PLCg1 inh: PLC-gamma1 (human) inhibition, primary screen; P19174; purified PLC-gamma1, fluorogenic substrate, fluorescence; inhibition, % at 12.2 µM; actives 0.84% (n = 370,000); AID 720700
Target sequence (P19174 whole entry, looked up): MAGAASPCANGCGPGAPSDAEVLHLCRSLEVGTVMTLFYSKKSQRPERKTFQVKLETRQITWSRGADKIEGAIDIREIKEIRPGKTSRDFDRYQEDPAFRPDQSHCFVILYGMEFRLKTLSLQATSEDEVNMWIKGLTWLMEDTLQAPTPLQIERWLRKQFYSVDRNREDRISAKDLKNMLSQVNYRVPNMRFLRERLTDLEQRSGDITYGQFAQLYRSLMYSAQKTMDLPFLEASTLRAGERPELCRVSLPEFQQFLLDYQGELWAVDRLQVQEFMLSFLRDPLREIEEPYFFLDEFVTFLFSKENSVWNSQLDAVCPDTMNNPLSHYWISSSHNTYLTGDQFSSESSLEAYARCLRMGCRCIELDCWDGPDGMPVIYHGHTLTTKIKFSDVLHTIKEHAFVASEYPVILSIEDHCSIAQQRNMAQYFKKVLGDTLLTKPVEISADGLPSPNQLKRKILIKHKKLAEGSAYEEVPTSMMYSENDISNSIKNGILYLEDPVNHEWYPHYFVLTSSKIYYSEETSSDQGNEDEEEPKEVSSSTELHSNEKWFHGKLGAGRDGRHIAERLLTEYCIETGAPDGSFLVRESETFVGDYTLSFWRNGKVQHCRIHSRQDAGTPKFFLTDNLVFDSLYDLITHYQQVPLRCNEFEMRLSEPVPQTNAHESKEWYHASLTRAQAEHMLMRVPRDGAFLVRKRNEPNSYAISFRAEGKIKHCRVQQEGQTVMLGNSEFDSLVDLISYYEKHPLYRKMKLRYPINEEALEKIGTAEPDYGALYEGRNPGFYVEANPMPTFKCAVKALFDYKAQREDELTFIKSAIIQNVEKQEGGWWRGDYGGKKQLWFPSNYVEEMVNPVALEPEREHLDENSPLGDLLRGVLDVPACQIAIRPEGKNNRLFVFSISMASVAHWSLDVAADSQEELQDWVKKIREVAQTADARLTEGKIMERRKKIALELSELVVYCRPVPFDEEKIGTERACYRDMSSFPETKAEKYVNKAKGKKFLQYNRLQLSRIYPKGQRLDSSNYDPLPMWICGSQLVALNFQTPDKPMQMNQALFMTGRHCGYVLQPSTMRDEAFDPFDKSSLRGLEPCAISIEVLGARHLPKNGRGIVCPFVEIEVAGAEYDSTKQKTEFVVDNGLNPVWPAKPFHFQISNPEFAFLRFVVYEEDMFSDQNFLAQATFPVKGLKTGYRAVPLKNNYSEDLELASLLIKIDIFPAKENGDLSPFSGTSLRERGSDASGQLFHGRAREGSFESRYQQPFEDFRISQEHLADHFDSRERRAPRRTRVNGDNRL
ADAM17 inh: inhibitors of human ADAM17; P78536; recombinant ADAM17, EDANS/DABCYL FRET peptide cleavage; inhibition, % at 6.95 µM; actives 0.83% (n = 370,000);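 active = inhibition above the mean of compounds lying between control limits plus 3 SD, set per campaign, cut at about 8.5% in these data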
Tn7 DDE FP: inhibitors of Tn7 peptide binding to human fibrin DD(E). FP displacement of FITC-Tn7 peptide from fibrin DD(E); 0% = median of compound wells per plate. P02675. AID 720508. actives 0.13% (n = 370,000). inhibition, % at 8.3 µM;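 active = inhibition above the mean of compounds falling within the control limits plus 3 SD of them, cut at about 14% in these data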
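Assay system: Human clot-derived fibrin DD(E) complex | Buffer or medium: Tris/NaCl/CaCl2 buffer, pH 7.8 | Repeats: One replicate per compound | Benchmarks: Aha-Tn7 high control | Measure: % inhibition scaled between sample-field median and high-control FP | Schedule: 10 min plus 3 h, room temperature | Signal: Fluorescence polarization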
PLCb3 inh: blocks human PLC-beta3 enzyme activity; Q01970; Purified PLC-beta3, fluorogenic substrate, fluorescence; inhibition, % at 12.2 µM; actives 0.18% (n = 370,000); in the data active = inhibition above about 11%
ADAM10 inh: ADAM10 inhibition, QFRET primary screen | O14672 | recombinant ADAM10, EDANS/DABCYL FRET peptide cleavage, 3 h | inhibition, % at 7 µM | actives 0.62% (n = 370,000) | AID 720582;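 active = inhibition above a per-campaign cutoff equal to the mean of compounds falling between control-based bounds plus 3 SD, cut at about 20% in these data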
PLCgamma1 ctr: counter-screen for PLC-beta3 inhibitors: inhibitors of human PLC-gamma1. shares compounds with PLCg1 inh. purified PLC-gamma1, fluorogenic substrate, fluorescence. inhibition, % at 12.3 µM. actives 3.1% (n = 3,300). AID 743258
PLCb3 confirm: human PLC-beta3 inhibition, confirmation. shares compounds with PLCg1 inh. purified PLC-beta3, fluorogenic substrate fluorescence. inhibition, % at 12.3 µM. actives 1% (n = 3,300); in the data active = inhibition above about 11%
Numbers stand for hits; - = inactive; . = no result given. Sampled rows, rich in hits. Any-hit rate of the full collection: about 2.3%. Cut-off read from the data, not from the text of the source, unless noted: active = inhibition above about 9.5%; inactive = the rest.

SMILES | DDE Tn6 FP inh | PLCg1 inh | ADAM17 inh | Tn7 DDE FP | PLCb3 inh | ADAM10 inh | PLCgamma1 ctr | PLCb3 confirm
CCCc1[nH]n(-c2nc3ccccc3s2)c(=O)c1C=NCCCOC | - | 11.2 | - | - | - | - | - | -
Cc1ccccc1C(=O)NCCCc1ccccc1 | - | 11 | - | - | - | - | - | -
COCCCNC(=S)Nc1c(C)cc(C)cc1C | - | 13.3 | - | - | - | - | - | -
O=C(c1ccc(S(=O)(=O)N2CCCCCC2)cc1)N1CCN(c2ccccc2F)CC1 | - | 12 | - | - | - | - | - | -
O=C1CCC[C@H]2C[C@H](NCc3ccc(F)cc3F)CC[C@]23CCCN13 | - | - | - | - | - | - | . | .
Cc1ccc(C(=O)NC(=S)NNC(=O)CCN2CCOCC2)cc1 | - | 9.6 | - | - | - | - | - | -
Cc1cc(NC(=O)c2ccc(NS(=O)(=O)c3ccccc3)cc2)no1 | - | - | - | - | - | - | . | .
COc1ccc(F)cc1S(=O)(=O)n1cc(C)nc1-c1ccccc1 | - | - | - | - | 11 | - | - | -
COc1ccc(NC(=O)N2CCCC(c3nc(-c4ccc(OC)cc4)no3)C2)cc1 (centres undefined) | - | - | - | - | - | - | . | .
COn1c(=O)c(=O)n(O)c2ccccc21 | - | - | - | - | - | - | . | .
O=C(c1cc(Cl)cc(Cl)c1)N1CC[C@H]2[C@H](CCCN2Cc2ccccc2)C1 | - | - | - | - | - | - | . | .
CC(NS(C)(=O)=O)C(c1cccs1)N1CCN(C)CC1 (centres undefined) | - | 10.8 | - | - | - | - | - | -
Cc1ccc(C(C(=O)NC2CCCCC2)N(Cc2ccco2)C(=O)C2COc3ccccc3O2)o1 (centres undefined) | - | 9.6 | - | - | - | - | - | -
OCCC1CN(Cc2cccc3nonc23)CCN1Cc1ccsc1 (centres undefined) | - | 10 | - | - | - | - | - | -
CCOC(=O)c1sc2ccccc2c1OC(=O)c1ccccc1OC | - | - | - | - | - | - | . | .
CN1[C@H](Cc2ccccc2)COc2cccc(N3CCCC3)c2S1(=O)=O | - | - | - | - | - | - | . | .
CC(C)(C)NC(=O)C[C@H]1C[C@H](C(=O)N2CCCCC2)[C@@]2(CCc3ccccc3)c3[nH]c4ccc(Cl)cc4c3CCN2C1=O | - | 11.2 | - | - | 11.2 | - | - | -
C#CCN1CC(N(C)CCOC(=O)c2cc3ccccc3[nH]2)CS1(=O)=O (centres undefined) | - | - | - | - | - | - | . | .
COc1ccc([N+](=O)[O-])cc1NS(=O)(=O)c1cc(C(=O)O)ccc1OC | - | 9.5 | - | - | - | - | - | -
COC(=O)C1C(c2ccccc2)C(C(=O)N2CCOCC2)C1c1ccccc1 (centres undefined) | - | - | - | - | 15 | - | - | -
COc1ccc(C(=O)NC(=S)Nc2ccccc2N2CCOCC2)cc1Br | - | - | - | - | - | - | . | .
O=S1(=O)CC(N2CCSCC2)CN1Cc1cn(Cc2ccc(C(F)(F)F)cc2)nn1 (centres undefined) | - | 13.0 | - | - | - | - | - | -
Cc1ccc(-n2c(SCC(=O)Nc3ccc(Oc4ccccc4)cc3)nnc2-c2ccco2)cc1 | - | - | - | - | - | - | . | .
O=C(CNC(=O)c1ccccc1Br)N/N=C\c1cc([N+](=O)[O-])cc(Br)c1O | - | - | - | - | - | - | . | .
Cn1c(NCCCN2CCOCC2)nc2c1c(=O)n(Cc1ccc(Cl)cc1Cl)c(=O)n2C | - | 12 | - | - | - | - | - | -
SMILES | DDE Tn6 FP inh | PLCg1 inh | ADAM17 inh | Tn7 DDE FP | PLCb3 inh | ADAM10 inh | PLCgamma1 ctr | PLCb3 confirm
Cn1nnnc1SCCNCc1cccc2ccccc12 | - | - | - | - | - | - | . | .
CC(C)(C)NC(=O)NC(=O)COC(=O)Cc1c(Cl)cccc1Cl | - | 9.8 | - | - | - | - | - | -
CNC(=S)N/N=C(\C)c1ccc2c(c1)OCCO2 | - | 15 | - | - | - | - | - | -
O=C(N1CCOCC1)N1CCN(S(=O)(=O)N2CCCCC2)CC1 | - | - | - | - | - | - | . | .
COc1ccccc1Nc1ccc(Nc2ccccc2OC)nn1 | - | - | - | - | - | - | . | .
N#Cc1ccccc1N1CCN(S(=O)(=O)c2ccc3c(c2)CCC(=O)N3)CC1 | - | - | - | - | - | - | . | .
O=C(Cc1ccc(-n2cccc2)cc1)N1CCc2ccccc21 | - | 9.9 | - | - | - | - | - | -
COc1ccc(CN([C@H](C)CO)S(=O)(=O)N(Cc2ccccc2)[C@H](CO)C(C)C)cc1 | - | - | - | - | - | - | . | .
CN1C(=O)CSC1=NC12CC3CC(CC(C3)C1)C2 | - | 11 | - | - | - | - | - | -
CC(C)C(NC(=O)OCc1ccccc1)C(=O)NCC(=O)OC(C)(C)C (centres undefined) | - | - | - | - | 15 | - | - | -
O=C(NC(c1ccc(Cl)cc1)c1c(O)ccc2ccccc12)c1ccccc1 (centres undefined) | - | - | - | - | - | - | . | .
O=C(c1ccccc1)N1CCSC1=S | - | - | - | - | - | - | . | .
O=C(NCCO)[C@H](Cc1ccccc1)NC1(C(=O)NCCc2c[nH]c3ccccc23)CCCCC1 | - | - | - | - | - | - | . | .
O=C(NC(=S)Nc1ccc(NC(=O)c2cccs2)cc1)c1ccco1 | - | - | - | - | 14.8 | - | - | -
CC1(C)OC(=O)C2=C(CC(CCc3ccccc3)OC2CCc2ccccc2)O1 (centres undefined) | - | - | - | - | - | - | . | .
Nc1ncnc(Nc2ccccc2)n1 | - | - | - | - | - | - | . | .
Cc1ccc(-n2ncc(C(=O)Nc3ccc(Cl)cc3)c2C2CCNCC2)cc1C | - | 9.6 | - | - | - | - | - | -
COc1ccc(CCN(Cc2cccs2)S(=O)(=O)c2ccc(C)c(C)c2)cc1OC | - | - | - | - | - | - | . | .
CCN(CC)C(=O)[C@H]1CC(CC(=O)NCc2cccc(C(F)(F)F)c2)C(=O)N2CCc3c([nH]c4ccccc34)[C@]12C (some centres undefined) | - | - | - | - | - | - | . | .
CCOc1ccccc1CN1CCN(S(=O)(=O)CC)CC1 | - | - | - | - | - | - | . | .
Cc1ccsc1/C=N/NC(=O)c1nnn(-c2nonc2N)c1C | - | - | - | - | - | - | . | .
COc1ccc(C(=O)N2CCN(C3CCC(c4ccccc4)CC3)CC2)cc1OC (centres undefined) | - | 14.8 | - | - | - | - | - | -
N#Cc1ccc(CSc2nnc(-c3ccccn3)n2-c2ccccc2)cc1 | - | - | - | - | - | - | . | .
O=C(O)CCC(=O)N1CCc2cc(S(=O)(=O)N(CCc3ccccc3)Cc3ccccc3)ccc21 | - | 10.2 | - | - | - | - | - | -
